Laboratory results: ChEMBL document CHEMBL1275434, “In vitro evaluation of CBR-2092, a novel rifamycin-quinolone hybrid antibiotic: studies of the mode of action in Staphylococcus aureus” (Antimicrob Agents Chemother, 2008)
Converted amounts (≈) assume the structure as drawn. The source made the active and inactive calls. The rule behind the calls is not given here.

Tests used:
[1] = tested on: Staphylococcus aureus; experiment: Antimicrobial activity against Staphylococcus aureus CB815 harboring rpoB H481Y, gyrA […] and parC S80F mutant genes by broth microdilution method; format: functional
Summary of the method: (§1)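 CLSI broth microdilution MIC in cation-adjusted Mueller-Hinton (MHII) broth supplemented with 0.002% (vol/vol) polysorbate 80, included to limit compound loss to plastic surfaces.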

[2] = tested on: Staphylococcus aureus; experiment: Antimicrobial activity against Staphylococcus aureus CB1881 harboring rpoB R484H mutant gene and L520 deficient gyrA gene; format: functional
[3] = tested on: Staphylococcus aureus; experiment: Antimicrobial activity against Staphylococcus aureus CB1882 harboring rpoB R484H mutant gene, L520 deficient gyrA gene and R236 duplicated parC gene by broth microdilution method; format: functional
Summary of the method: (§2)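 CLSI broth microdilution MIC in MHII broth with 0.002% (vol/vol) polysorbate 80. Isolates came from daily stepwise broth passage at sub-MIC drug (MHII without polysorbate 80, 10^6 CFU/ml inoculum, 20–24 h shaking at 37°C), were purified drug-free, and were sequenced at target loci.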

[4] = tested on: Staphylococcus aureus; experiment: Antimicrobial activity against Staphylococcus aureus CB1884 harboring rpoB R484H mutant gene, L520 deficient gyrA gene, gyrA S84L mutant gene, R236 duplicated par C gene and parCH103Y mutant gene by broth microdilution; format: functional; summary of the method: as §2
[5] = tested on: Staphylococcus aureus; experiment: Antimicrobial activity against Staphylococcus aureus CB1418 harboring rpoB H481Y and gyrA D705N mutant genes selected after 0.1 ug/ml drug exposure by broth microdilution method
[6] = tested on: Staphylococcus aureus; experiment: Antimicrobial activity against rifampin-sensitive Staphylococcus aureus CB190 harboring rpoB E473 mutant gene by broth microdilution method; format: functional; summary of the method: as §1
[7] = tested on: Staphylococcus aureus; experiment: Antimicrobial activity against rifampin-sensitive Staphylococcus aureus CB190 harboring rpoB A477V mutant gene by broth microdilution method; format: functional; summary of the method: as §1
[8] = tested on: Staphylococcus aureus; experiment: Antimicrobial activity against Staphylococcus aureus CB1420 harboring rpoB H481Y and gyrA G584V mutant genes selected after 0.1 ug/ml drug exposure by broth microdilution method
[9] = tested on: Staphylococcus aureus; experiment: Inhibition of RNA synthesis in quinolone-resistant Staphylococcus aureus CB814 harboring gyrA S84L and parC S80F mutant genes assessed as decrease in [5,6-3H]uridine incorporation at 0.5 ug/ml; format: functional, organism-based
Summary of the method: (§3)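 Macromolecular synthesis time course in S. aureus, measuring incorporation of [methyl-3H]thymidine (DNA), [5,6-3H]uridine (RNA) or [2,3-3H]D-alanine (cell wall). At each time point, incorporation is expressed as percent of the DMSO-treated control culture. Incorporation at time zero is set to 100%.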

[10] = tested on: Staphylococcus aureus; experiment: Antimicrobial activity against Staphylococcus aureus CB1419 harboring rpoB H481Y and gyrA G572D mutant genes selected after 0.1 ug/ml drug exposure by broth microdilution method
[11] = tested on: Staphylococcus aureus; experiment: Antimicrobial activity against rifampin-sensitive Staphylococcus aureus CB190 harboring rpoB H481Y mutant gene by broth microdilution method; format: functional; summary of the method: as §1
[12] = tested on: Staphylococcus aureus; experiment: Antimicrobial activity against Staphylococcus aureus CB1880 harboring rpoB R484H mutant gene; format: functional
[13] = tested on: Staphylococcus aureus; experiment: Antimicrobial activity against Staphylococcus aureus CB814 harboring […] and parC S80F mutant genes by agar dilution method; format: functional
Summary of the method: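 CLSI agar dilution MIC with cation-adjusted Mueller-Hinton (MHII) agar as the base medium.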

[14] = tested on: Staphylococcus aureus; experiment: Antimicrobial activity against Staphylococcus aureus CB1334 harboring rpoB H481Y, parC S80F,Q27H and gyrA S84L mutant genes selected after 0.8 ug/ml drug exposure by broth microdilution method; format: functional
[15] = tested on: Staphylococcus aureus; experiment: Antimicrobial activity against Staphylococcus aureus CB1326 harboring rpoB H481Y and gyrA S784F mutant genes selected after 0.2 ug/ml drug exposure by broth microdilution method; format: functional
Summary of the method: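 CLSI broth microdilution MIC in cation-adjusted Mueller-Hinton (MHII) broth with 0.002% (vol/vol) polysorbate 80. Single-step mutants were selected on agar […], purified by drug-free passage, their phenotype re-verified, and resistance loci sequenced.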

[16] = tested on: Staphylococcus aureus; experiment: Antimicrobial activity against Staphylococcus aureus CB1883 harboring rpoB R484H mutant gene, L520 deficient gyrA gene, gyrA S84L mutant gene and R236 duplicated par C gene by broth microdilution method; format: functional; summary of the method: as §2
[17] = tested on: Staphylococcus aureus; experiment: Inhibition of DNA synthesis in Staphylococcus aureus CB190 assessed as decrease in [methyl-3H]thymidine incorporation at 0.5 ug/ml; format: functional, organism-based
[18] = tested on: Staphylococcus aureus; experiment: Antimicrobial activity against Staphylococcus aureus CB808 harboring quinolone-resistant parC S80F mutant gene by broth microdilution method; format: functional; summary of the method: as §1
[19] = tested on: Staphylococcus aureus; experiment: Inhibition of RNA synthesis in rifamycin-resistant Staphylococcus aureus CB370 harboring rpoB H481Y mutant gene assessed as decrease in [5,6-3H]uridine incorporation at 0.5 ug/ml; format: functional, organism-based; summary of the method: as §3
[20] = tested on: Staphylococcus aureus; experiment: Antimicrobial activity against Staphylococcus aureus CB1954 harboring rpoB H481Y, gyrA S84L, K809 deficient gyrA, parC S80F, parC A523D mutant genes selected after CBR-2092 exposure for 7 days by broth microdilution method; format: functional; conditions: CB1954, 168 h; summary of the method: as §1
[21] = tested on: Staphylococcus aureus; experiment: Antimicrobial activity against Staphylococcus aureus CB1882 harboring rpoB R484H mutant gene, L520 deficient gyrA gene and R236 duplicated parC gene; format: functional
[22] = tested on: Staphylococcus aureus; experiment: Antimicrobial activity against Staphylococcus aureus CB1880 harboring rpoB R484H mutant gene by broth microdilution method; format: functional; summary of the method: as §2
[23] = tested on: Staphylococcus aureus; experiment: Antimicrobial activity against Staphylococcus aureus CB809 harboring rpoB H481Y and parC S80F mutant genes by broth microdilution method
[24] = tested on: Staphylococcus aureus; experiment: Antimicrobial activity against Staphylococcus aureus CB1891 harboring […], parE P587S and parE F638V mutant genes by broth microdilution method
[25] = tested on: Staphylococcus aureus; experiment: Antimicrobial activity against Staphylococcus aureus CB1417 harboring rpoB H481Y and gyrA G532V mutant genes selected after 0.1 ug/ml drug exposure by broth microdilution method
[26] = tested on: Staphylococcus aureus; experiment: Antimicrobial activity against Staphylococcus aureus CB1887 harboring rpoB R484H, L520 deficient gyrA, […], R236 duplicated parC and parC H103Y mutant genes selected after ABT-719 exposure for 20 days by agar dilution method; format: functional; conditions: CB1887, 480 h
[27] = tested on: Staphylococcus aureus; experiment: Inhibition of RNA synthesis in Staphylococcus aureus CB190 assessed as decrease in [5,6-3H]uridine incorporation at 0.5 ug/ml; format: functional, organism-based
[28] = tested on: Staphylococcus aureus; experiment: Antimicrobial activity against Staphylococcus aureus CB1953 harboring rpoB H481Y, gyrA S84L, gyrA V598I, parC S80F, parC R570H mutant genes selected after CBR-2092 exposure for 7 days by broth microdilution method; format: functional; conditions: CB1953, 168 h; summary of the method: as §1
[29] = tested on: Staphylococcus aureus; experiment: Antimicrobial activity against rifampin-sensitive Staphylococcus aureus CB190 harboring rpoB Q468K mutant gene by broth microdilution method; format: functional; summary of the method: as §1
[30] = tested on: Staphylococcus aureus; experiment: Antimicrobial activity against Staphylococcus aureus CB1875 harboring gyrA […], parC R298K mutant genes and LNVIKEE461 inserted parC gene by broth microdilution method; format: functional; summary of the method: as §2
[31] = tested on: Staphylococcus aureus; experiment: Inhibition of DNA synthesis in rifamycin-resistant Staphylococcus aureus CB370 harboring rpoB H481Y mutant gene assessed as decrease in [methyl-3H]thymidine incorporation at 0.5 ug/ml; format: functional, organism-based; summary of the method: as §3

In the case of `CO[C@H]1/C=C/O[C@@]2(C)Oc3c(C)c(O)c4c(O)c(c(/C=N/N5CCC(N(C)C6([C@@H]7CCN(c8c(F)cn9c(=O)c(C(=O)O)cc(C%10CC%10)c9c8C)C7)CC6)CC5)c(O)c4c3C2=O)NC(=O)/C(C)=C\C=C\[C@H](C)[C@H](O)[C@@H](C)[C@@H](O)[C@@H](C)[C@H](OC(C)=O)[C@@H]1C`, the MIC [1] is reported as 1 µg/mL (≈ 0.83 µM), the Time [2] is reported as 41 min and the MIC [3] is reported as 1 µg/mL (≈ 0.83 µM). The MIC [4] was 64 µg/mL (≈ 53.1 µM), the MIC [5] was 0.5 µg/mL (≈ 0.415 µM) and the MIC [6] was 0.25 µg/mL (≈ 0.207 µM). The MIC [7] was 0.12 µg/mL (≈ 0.0996 µM), the MIC [8] was 0.5 µg/mL (≈ 0.415 µM) and the Activity [9] was “Active”. The MIC [10] was 1 µg/mL (≈ 0.83 µM), the MIC [11] was 0.12 µg/mL (≈ 0.0996 µM) and the Time [12] was 43 min. It also gave an MIC [13] of 0.06 µg/mL (≈ 0.0498 µM), an MIC [14] of 8 µg/mL (≈ 6.64 µM) and an MIC [15] of 0.5 µg/mL (≈ 0.415 µM). For the same molecule, the MIC [16] was 8 µg/mL (≈ 6.64 µM), the Activity [17] was “Active” and the MIC [18] was 0.015 µg/mL (≈ 0.0124 µM). For the same molecule, the Activity [19] was “Active”, the MIC [20] was 16 µg/mL (≈ 13.3 µM) and the Time [21] was 45 min. For the same molecule, the MIC [22] was 0.12 µg/mL (≈ 0.0996 µM), the MIC [23] was 0.25 µg/mL (≈ 0.207 µM) and the MIC [24] was 0.03 µg/mL (≈ 0.0249 µM). For the same molecule, the MIC [25] was 0.5 µg/mL (≈ 0.415 µM), the MIC [26] was > 8 µg/mL and the Activity [27] was “Active”. For the same molecule, the MIC [28] was 16 µg/mL (≈ 13.3 µM), the MIC [29] was 0.5 µg/mL (≈ 0.415 µM) and the MIC [30] was 0.008 µg/mL (≈ 0.00664 µM). The Activity [31] was “Active”.
